# Measurements from ChEMBL document CHEMBL3804806, “Synthesis of (Z)-1-(1,3-diphenyl-1H-pyrazol-4-yl)-3-(phenylamino)prop-2-en-1-one derivatives as potential anticancer and apoptosis inducing agents” (Eur J Med Chem, 2016).
# Calls of active or inactive are those of the source. The rule behind the calls is not given here.
# Key:
# HT-29 = test: Antiproliferative activity against human HT-29 cells after 48 hrs by MTT assay; format: functional, cell-based; conditions: HT-29, 48 h
# Outline: (§1)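 Cells seeded at 3,000-5,000/well by doubling time and grown 24 h (37 °C, 5% CO2). HT-29/U87MG kept in DMEM + 10% FBS; A549/PC-3/HaCaT in RPMI-1640 + 10% FBS. Compounds for 48 h, then MTT 4 h, formazan dissolved in DMSO, A570 minus A630. % inhibition vs DMSO-treated cells; IC50 by probit. Three independent experiments in quadruplicate; mean ± SD.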
# [1] = Antiproliferative activity against human U87MG cells after 48 hrs by MTT assay; format: functional, cell-based, U-87MG ATCC; conditions: U-87 MG; outline: as §1
# [2] = Antiproliferative activity against human PC3 cells after 48 hrs by MTT assay; format: functional, cell-based; conditions: PC-3, 48 h; outline: as §1
# A549 [3] = test: Antiproliferative activity against human A549 cells after 48 hrs by MTT assay; format: functional, cell-based; conditions: A549, 48 h; outline: as §1
# HaCaT = test: Antiproliferative activity against human HaCaT cells after 48 hrs by MTT assay; format: cell-based; outline: as §1
# [4] = Selectivity ratio of IC50 for human HaCaT cells to IC50 for human A549 cells; format: ADME, cell-based; conditions: HaCaT cells versus A549 cells, read-out: Ratio IC50
# Outline: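 Ratio built from MTT IC50s: 48 h exposure, absorbance 570 minus 630 nm, inhibition relative to DMSO vehicle, probit-fitted IC50 for HaCaT keratinocytes and A549 cells. Three independent experiments, quadruplicate wells.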
# A549 [5] = test: Induction of apoptosis in human A549 cells assessed as chromatin condensation at antiproliferative IC50 after 24 hrs by Hoechst 33242 staining based confocal microscopic analysis; format: functional, cell-based
# Outline: (§2)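 A549 cells (1x10⁶/well) on coverslips exposed 24 h at IC50, then fixed in 4% paraformaldehyde 10 min at 4 °C. Stained with Hoechst 33242 (5 μg/mL) 20 min at room temp. Nuclear morphology examined by confocal microscopy, excitation 350/emission 460 nm, 20X.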
# A549 [6] = test: Cell cycle arrest in human A549 cells assessed as accumulation at G2/M phase at antiproliferative IC50 after 24 hrs by propidium iodide staining based flow cytometry (reference value: 27.2%); format: functional
# A549 [7] = test: Anti-migratory activity in human A549 cells at antiproliferative IC50 after 24 to 48 hrs by wound healing assay; format: functional, cell-based
# A549 [8] = test: Induction of apoptosis in human A549 cells assessed as loss in mitochondrial membrane potential at antiproliferative IC50 after 24 hrs by rhodamine 123 staining based spectrofluorometry relative to control; format: functional
# Outline: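 A549 cells plated at 5×10^5 cells/mL, adhered overnight, then 24 h at IC50. Harvested and incubated with rhodamine-123 (10 µg/mL) in PBS 30 min at room temp, washed. Fluorescence read by spectrofluorometer, ex 480/em 530 nm, vs untreated cells. Mean ± SD of three independent experiments, each in triplicate.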
# A549 [9] = test: Anti-migratory activity in human A549 cells assessed as disruption of actin fibre assembly after 12 hrs by rhodamine phalloidin/Hoechst 33242 staining based confocal microscopic analysis; format: functional, cell-based
# Outline: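 A549 cells (1x10⁶/well) grown on coverslips 24 h, then exposed to compounds 12 h. Washed, fixed in 4% paraformaldehyde in PBS, stained with rhodamine-phalloidin (F-actin) and Hoechst 33242 (nuclei), mounted in anti-fade. Examined by confocal microscopy, 20X objective.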
# A549 [10] = test: Induction of apoptosis in human A549 cells assessed as intracellular ROS level at antiproliferative IC50 after 24 hrs by DCFDA staining based fluorescence microscopic analysis relative to control; format: functional
# A549 [11] = test: Induction of apoptosis in human A549 cells assessed as nuclear fragmentation at antiproliferative IC50 after 24 hrs by Hoechst 33242 staining based confocal microscopic analysis; format: functional, cell-based; outline: as §2
SMILES,IC50 (HT-29) [µM],IC50 [1] [µM],IC50 [2] [µM],IC50 (A549 [3]) [µM],IC50 (HaCaT) [µM],selectivity ratio [4],Activity (A549 [5]),Activity (A549 [6]) [%],Activity (A549 [7]),Activity (A549 [8]) [%],Activity (A549 [9]),fold change (FC) (A549 [10]),Activity (A549 [11])
COc1cc(N/C=C\C(=O)c2cn(-c3ccccc3)nc2-c2ccc(F)cc2)cc(OC)c1OC,7.77,12.6,4.89,9.35,32.8,,,,,,,,
COc1ccc(-c2nn(-c3ccccc3)cc2C(=O)/C=C\Nc2ccc(C(F)(F)F)cc2)cc1,9.87,> 50,> 50,> 50,> 50,,,,,,,,
COc1ccc(N/C=C\C(=O)c2cn(-c3ccccc3)nc2-c2ccccc2)cc1,1.56,> 50,6.4,3.25,> 50,,,,,,,,
COc1ccc(N/C=C\C(=O)c2cn(-c3ccccc3)nc2-c2ccc(F)cc2)cc1,3.2,2.5,4.6,8.9,19.6,,,,,,,,
O=C(/C=C\Nc1ccc(C(F)(F)F)cc1)c1cn(-c2ccccc2)nc1-c1ccc(Cl)cc1,> 50,> 50,> 50,> 50,> 50,,,,,,,,
COc1cc(N/C=C\C(=O)c2cn(-c3ccccc3)nc2-c2ccccc2)cc(OC)c1OC,9.8,2.35,5.93,6.34,36.2,,,,,,,,
O=c1[nH]cc(F)c(=O)[nH]1 [FLUOROURACIL],2.8,3.65,2.76,3.98,16.1,,,,,,,,
COc1cc(-c2nn(-c3ccccc3)cc2C(=O)/C=C\Nc2ccc(O)cc2)cc(OC)c1OC,2.5,1.8,4.6,3.16,17.6,,,,,,,,
O=C(/C=C\Nc1ccc(F)cc1)c1cn(-c2ccccc2)nc1-c1ccccc1,6.87,10.2,7.98,4.67,34.2,,,,,,,,
O=C(/C=C\Nc1ccc(Cl)cc1)c1cn(-c2ccccc2)nc1-c1ccc(F)cc1,4.6,8.9,3.8,6.7,21.3,,,,,,,,
O=C(/C=C\Nc1ccc(O)cc1)c1cn(-c2ccccc2)nc1-c1ccc(Cl)cc1,2.5,1.5,4.43,1.91,22.6,10,Active,49.2,Active,45.8,Active,2.1,Active
COc1ccc(N/C=C\C(=O)c2cn(-c3ccccc3)nc2-c2ccc(OC)cc2)cc1,8.76,> 50,13.4,6.78,> 50,,,,,,,,
COc1cc(N/C=C\C(=O)c2cn(-c3ccccc3)nc2-c2ccc(Cl)cc2)cc(OC)c1OC,12.7,17.8,9.98,5.64,46.6,,,,,,,,
O=C(/C=C\Nc1ccc(C(F)(F)F)cc1)c1cn(-c2ccccc2)nc1-c1ccc(F)cc1,> 50,> 50,> 50,> 50,> 50,,,,,,,,
COc1cc(N/C=C\C(=O)c2cn(-c3ccccc3)nc2-c2cc(OC)c(OC)c(OC)c2)cc(OC)c1OC,8.4,5.1,14.1,7.98,20.9,,,,,,,,
